This note sets out measurements from ChEMBL document CHEMBL3808283, “Biological Characterization and in Vivo Assessment of the Activity of a New Synthetic Macrocyclic Antifungal Compound” (J Med Chem, 2016).

Broadly, the MIC is the least concentration at which growth counts as inhibited.

Data set [1] has as its system Candida albicans. Put plainly: Antifungal activity against azole-susceptible Candida albicans isolate DSY294 in immunocompetent Balb/c mouse candidiasis model assessed as reduction in CFU count in kidney at 8 mg/kg/day, ip regime measured on day 7 post infection. The format is functional, organism-based. In short, it runs like this:
(§1)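 Immunocompetent BALB/c mice, 10 per strain group, received 7 × 10^4 CFU of C. albicans in 200 µL saline via the lateral vein. Fluconazole was given i.p. at 8 mg/kg/day. On day 7, spleen and kidneys were weighed, homogenized, and plated on YPD agar (2 days, 30 °C) for CFU per gram of organ. Analysis used Wilcoxon rank-sum, P<0.05.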

In data set [2] the test system is Candida albicans. Put plainly: Antifungal activity against fluconazole-susceptible Candida albicans ATCC 90028 in immunocompetent Balb/c mouse candidiasis model assessed as reduction in CFU count in spleen at 8 mg/kg/day, ip regime measured on day 7 post infection. The format is functional, organism-based. Summed up: as §1
Data set [3] concerns Candida albicans. Put plainly: Antifungal activity against azole-susceptible Candida albicans isolate DSY294 in immunocompetent Balb/c mouse candidiasis model assessed as reduction in CFU count in spleen at 8 mg/kg/day, ip regime measured on day 7 post infection. The format is functional, organism-based. In short, it runs like this:
as §1

In data set [4] the test system is Candida albicans. Description: Antifungal activity against fluconazole-susceptible Candida albicans ATCC 90028 in immunocompetent Balb/c mouse candidiasis model assessed as reduction in CFU count in kidney at 8 mg/kg/day, ip regime measured on day 7 post infection. The format is functional, organism-based. In short, it runs like this:
as §1

Data set [5] can be described thus: Drug transport in Cryptococcus neoformans assessed as ABC transpoter-mediated drug accumulation at 5 to 80 uM after 24 hrs by confocal microscopic analysis. The format is ADME.
The subject of data set [6] is Candida albicans. Put plainly: Antifungal activity against Candida albicans ATCC 60193 up to 96 hrs by broth dilution assay. The format is functional. The following applies: ATCC 60193, 96 h. A general note: Dilution methods test growth across graded concentrations, often in twofold steps.
Data set [7] is described as follows: Drug transport in Candida albicans ATCC 60193 assessed as ABC transpoter-mediated drug accumulation at 5 to 80 uM after 24 hrs by confocal microscopic analysis. The format is ADME.
The nature of data set [8]: Drug transport in Cryptococcus neoformans with damaged cell wall assessed as ABC transpoter-mediated drug accumulation in cytoplasm at 40 uM after 48 hrs by confocal microscopic analysis. The format is ADME. In short, it runs like this: (§2)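 C. albicans ATCC 60193 or Cry. neoformans treated 48 h with the fluorescent probe at 40 µM from a DMSO solution. Cells were washed twice in PBS, fixed in 4% formaldehyde for 30 min at 4 °C, washed again, spotted on glass slides, dried and mounted. Examined by confocal microscopy, with visible, fluorescent and merged images compared against untreated cells.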

A short description of data set [9]: Drug transport in Candida albicans ATCC 60193 assessed as ABC transpoter-mediated drug accumulation in cytoplasm at 40 uM after 48 hrs by confocal microscopic analysis. The format is ADME. Summed up:
as §2

Data set [10] is described as follows: Drug transport in Cryptococcus neoformans assessed as ABC transpoter-mediated drug accumulation in cytoplasm at 40 uM after 48 hrs by confocal microscopic analysis. The format is ADME. In short, it runs like this:
as §2

Data set [11] can be described thus: Drug transport in Candida albicans ATCC 60193 with damaged cell wall assessed as ABC transpoter-mediated drug accumulation in cytoplasm at 40 uM after 48 hrs by confocal microscopic analysis. The format is ADME. Summed up: as §2
Data set [12] deals with Candida albicans. Description: Antifungal activity against Candida albicans isolate DSY654 harboring CDR1/2 deletion mutant at 100 ug/ml by serial dilution assay. The format is functional, organism-based. In short, it runs like this:
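Spot dilution assay: C. albicans cells 10-fold serially diluted from 2 × 10^7 cells/mL, with 5 µL of each dilution spotted onto YEPD agar plates containing the drug.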

Structures are written as SMILES. Converted amounts (≈) assume the structure as drawn. The source made the active and inactive calls. No cut-off for these calls is given here.

With `OC(Cn1cncn1)(Cn1cncn1)c1ccc(F)cc1F`, the result in the data set on Candida albicans [1], in the data set on Candida albicans [2], in the data set with Candida albicans [3] and in the data set with Candida albicans [4] was Active.
Consider `CN(C)c1cccc2c(S(=O)(=O)NCCCCCCCCN3CCCCCCCCNC(=N)NC3=O)cccc12`, for which the Drug transport entry in [5] and in [7] was “Active” each time. The compound further showed an MIC against Candida albicans [6] of over 125 µM.
Regarding `C/C=C/CNC(=N)NCCCCCCCCN1CCCCCCOc2cc(OCCCNC(=S)Nc3ccc4c(c3)C(=O)OC43c4ccc(O)cc4Oc4cc(O)ccc43)ccc2CNC(=N)NC1=O`, the Drug transport entry in data set [8] was “Not Active”; in data set [9], “Active”; in data set [10], “Active”; in data set [11], “Not Active”. The compound also had an MIC with Candida albicans [6] of 80 µM (≈ 78.1 µg/mL).
In the case of `OCCN1CCN(CCCN2c3ccccc3Sc3ccc(C(F)(F)F)cc32)CC1`, the outcome in the data set with Candida albicans [12] was Active.
In the case of `CN(C)c1cccc2c(S(=O)(=O)NC(=N)NCCCCCCCCN3CCCCCCCCNC(=N)NC3=O)cccc12`, the Drug transport entry in [5] and in data set [7] was “Active” each time. In the data set with Candida albicans [6], this compound yielded an MIC of over 125 µM.
